Experimental data as given in ChEMBL document CHEMBL3351414, “Novel 9'-substituted-noscapines: synthesis with Suzuki cross-coupling, structure elucidation and biological evaluation” (Eur J Med Chem, 2014).

Legend:
IGROV-1 = experiment: Antiproliferative activity against human IGROV1 cells assessed as reduction in cell viability after 72 hrs by MTT assay; format: functional, cell-based; details: IGROV-1, 72 h
Procedure, shortened: (§1)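 Cells kept in RPMI-1640 (Jurkat, SEM, RS4;11) or DMEM (A549, HeLa, IGROV-1, HT-29) with 10% FBS plus penicillin/streptomycin. 8×10^3 cells per well were left 18 h at 37 °C in 5% CO2. Medium was then replaced with fresh medium holding graded compound concentrations from 10 mM DMSO stocks. Cells were incubated 72 h and viability read by MTT. IC50 is the mean ± SEM from dose–response curves of at least three independent experiments.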

LoVo = experiment: Antiproliferative activity against human LoVo cells assessed as reduction in cell viability after 72 hrs by MTT assay; format: functional, cell-based
Tubulin (Bos taurus) = Tubulin (Bos taurus) (UniProt Q6B856+Q862L2+Q862F3); experiment: Displacement of [3H]colchicine from bovine brain tubulin at 500 uM after 10 mins by liquid scintillation counting
Tubulin [1] = biological target: T1, Tubulin (Bos taurus, UniProt Q6B856+Q862L2+Q862F3); experiment: Displacement of [3H]colchicine from bovine brain tubulin assessed as rate of assembly after 10 mins by liquid scintillation counting
Tubulin [2] = biological target: T1, Tubulin; experiment: Inhibition of bovine brain tubulin assessed as extent of assembly preincubated for 15 mins by turbidimetry
Procedure, shortened: (§2)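 Bovine brain tubulin at 10 µM (1.0 mg/mL) in 0.8 M monosodium glutamate pH 6.6 with 4% DMSO and varying compound was preincubated 15 min at 30 °C, then chilled. GTP was added to 0.4 mM final and the temperature jumped from 0 to 30 °C. Turbidity was followed at 350 nm, scoring either maximum rate or extent of assembly at 20 min.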

PBL [3] = experiment: Cytotoxicity against resting human PBLs assessed as reduction in cell growth; format: cell-based
Procedure, shortened: (§3)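 Peripheral blood lymphocytes from healthy donors, tested either resting (no PHA) or PHA-stimulated. Value is the concentration reducing cell growth by 50%, mean ± SEM of three separate experiments.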

Tubulin [4] = biological target: T1, Tubulin; experiment: Inhibition of bovine brain tubulin assessed as rate of assembly preincubated for 15 mins by turbidimetry; procedure, shortened: as §2
CCRF-CEM = experiment: Antiproliferative activity against human CEM cells assessed as reduction in cell viability after 72 hrs by MTT assay; format: functional, cell-based
Jurkat = experiment: Antiproliferative activity against human Jurkat cells assessed as reduction in cell viability after 72 hrs by MTT assay; format: functional, cell-based; procedure, shortened: as §1
HeLa = experiment: Antiproliferative activity against human HeLa cells assessed as reduction in cell viability after 72 hrs by MTT assay; format: functional, cell-based; procedure, shortened: as §1
PBL [5] = experiment: Cytotoxicity against PHA-stimulated human PBLs assessed as reduction in cell growth; format: cell-based; procedure, shortened: as §3
[6] = Antiproliferative activity against human SEM cells assessed as reduction in cell viability after 72 hrs by MTT assay; format: functional, cell-based; procedure, shortened: as §1
[7] = Antiproliferative activity against human RS4:11 cells assessed as reduction in cell viability after 72 hrs by MTT assay; format: functional, cell-based; details: RS4-11, 72 h; procedure, shortened: as §1
HT-29 = experiment: Antiproliferative activity against human HT-29 cells assessed as reduction in cell viability after 72 hrs by MTT assay; format: functional, cell-based; details: HT-29, 72 h; procedure, shortened: as §1
A549 = experiment: Antiproliferative activity against human A549 cells assessed as reduction in cell viability after 72 hrs by MTT assay; format: functional, cell-based; details: A549, 72 h; procedure, shortened: as §1
CA46 [8] = experiment: Cell cycle arrest in human CA46 cells assessed as accumulation at G2/M phase at 5 times IC50 by flow cytometry; format: functional
CA46 [9] = experiment: Cell cycle arrest in human CA46 cells assessed as reduction in mitotic index by Giemsa staining method relative to control; format: functional; set-up: scale not given: the % may be the effect or the level left
Procedure, shortened: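 CA46 Burkitt lymphoma cells grown in RPMI 1640 with 17% FBS and 2 mM L-glutamine at 37 °C, 5% CO2, treated 16 h. Cells were swollen 10 min in half-strength PBS, fixed in 0.5% acetic acid–1.5% ethanol, then spread from 25% acetic acid/75% ethanol. Slides were Giemsa-stained. Mitotic cells were those with condensed chromosomes and no nuclear membrane, with ≥200 cells counted per condition.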

| IC50 (LoVo) [µM] | inhibition (Tubulin (Bos taurus)) [%] | IC50 (Tubulin [1]) [µM] | IC50 (Tubulin [2]) [µM] | IC50 (Tubulin [4]) [µM] | IC50 (CCRF-CEM) [µM] | IC50 (Jurkat) [µM] | IC50 (HeLa) [µM] | IC50 (HT-29) [µM] | IC50 (A549) [µM] | Compound | IC50 (IGROV-1) [µM] | IC50 (PBL [3]) [µM] | IC50 (PBL [5]) [µM] | IC50 [6] [µM] | IC50 [7] [µM] | Activity (CA46 [8]) [%] | Activity (CA46 [9]) [%] |
| --- | --- | --- | --- | --- | --- | --- | --- | --- | --- | --- | --- | --- | --- | --- | --- | --- | --- |
| 57.1 | 13 | > 400 | > 400 | > 400 | 6.9 | 33.6 | 30.8 | 72.7 | 59.7 | COc1ccccc1-c1c2c(c(OC)c3c1OCO3)[C@H]([C@H]1OC(=O)c3c1ccc(OC)c3OC)N(C)CC2 | 90.9 | > 200 | 42.4 | 22.2 | 13.8 |  |  |
|  |  |  |  |  |  |  |  |  |  | COc1ccc(/C=C\c2cc(OC)c(OC)c(OC)c2)cc1O [COMBRETASTATIN A4] |  |  |  |  |  | >80 | 46 |
